Screening data (PubChem)
LMPTP block: LMPTP (human) inhibition; P24666; recombinant LMPTP-A, OMFP fluorogenic substrate, fluorescence intensity; inhibition, % at 20 µM; actives 0.22% (n = 360,000);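 active = compounds that cut the enzyme signal by at least half of the control window in the single-dose screen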
Target sequence (P24666 whole entry, looked up): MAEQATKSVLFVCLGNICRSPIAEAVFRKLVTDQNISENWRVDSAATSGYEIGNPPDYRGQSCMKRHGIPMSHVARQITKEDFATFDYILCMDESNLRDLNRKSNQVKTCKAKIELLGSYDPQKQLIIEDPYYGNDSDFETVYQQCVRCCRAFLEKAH
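Buffer or medium: Bis-Tris pH 6.0, DTT, detergent; Assay system: LMPTP-A enzyme; Quantity: 0.625 nM enzyme; Detection: endpoint fluorescence intensity; Times: 50 min dark incubation at room temperature; Controls: substrate-only low control, DMSO enzyme-plus-substrate high control; Doses: single 20 µM dose; Read-out: percent inhibition versus substrate-only and uninhibited controls; Reagent: 400 µM OMFP.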
Scp-1 inhibitor: inhibitors of human Scp-1 phosphatase; actives 0.88% (n = 340,000); Recombinant Scp1, phosphopeptide, malachite green phosphate absorbance; inhibition, % at 20 µM;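 active = inhibition above about 50% at 20 µM, limit read from the data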
Target sequence (Q9GZU7 76-261 limits assumed): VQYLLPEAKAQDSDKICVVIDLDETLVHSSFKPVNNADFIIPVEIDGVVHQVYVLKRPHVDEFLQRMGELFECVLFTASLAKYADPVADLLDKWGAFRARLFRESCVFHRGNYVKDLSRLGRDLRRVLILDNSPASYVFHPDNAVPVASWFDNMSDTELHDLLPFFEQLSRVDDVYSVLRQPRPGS
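Test system: SCP-1 phosphatase catalytic domain, residues 76-261 | Compound dosing: One concentration, 20 µM, with 1.0% DMSO | Schedule: 45 min room-temperature reaction, 5 min colour, 30 min stabiliser | Detection: Absorbance at 630 nm | Read-out basis: % inhibition of SCP-1 phosphate liberation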
CSN inh: inhibitors of human CSN-mediated cullin deneddylation; inhibition, % at 12.5 µM; actives 0.38% (n = 360,000); Purified CSN, SCF-Nedd8-OG deneddylation, fluorescence polarization; AID 651999;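 active = pattern-corrected inhibition above about 35%, with an unprinted fluorescence ratio check between 0.5 and 1.5, limit read from the data, passing the limit was not always enough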
Target sequence (Q92905 whole entry, looked up, one chain of several): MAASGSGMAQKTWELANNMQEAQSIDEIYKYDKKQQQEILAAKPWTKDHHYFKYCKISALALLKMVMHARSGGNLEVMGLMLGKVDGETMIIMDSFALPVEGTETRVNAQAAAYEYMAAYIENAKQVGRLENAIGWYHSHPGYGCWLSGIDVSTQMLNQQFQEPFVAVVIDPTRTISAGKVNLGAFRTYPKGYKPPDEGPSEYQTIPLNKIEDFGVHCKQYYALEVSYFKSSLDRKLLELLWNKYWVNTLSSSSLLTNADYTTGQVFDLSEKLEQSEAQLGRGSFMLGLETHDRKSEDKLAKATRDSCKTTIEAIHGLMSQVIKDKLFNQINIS
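Schedule: reaction 90 min, room temperature / Assay system: HEK293T-derived human Csn5 enzyme / Input: Csn5 at 0.24 nM final / Measure: inhibition of Csn5 cleavage, % / Control set: substrate-only high control, full reaction low control / Technique: fluorescence polarization of the substrate / Buffer or medium: Tris/NaCl/DTT buffer, pH 7.5 / Reagent: SCFSkp2-Nedd8OG substrate at 10 nM final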
SUMO1-SIM PPI: modulators of human SUMO1-mediated protein-protein interactions | SUMO1 binding to a labelled peptide, TR-FRET, 1 h | actives 0.33% (n = 360,000) | inhibition, % at 20 µM; in the data active = inhibition above about 37%
DNMT1 block: blocks human DNA methyltransferase DNMT1; actives 0.83% (n = 360,000); inhibition (reported as % activation of signal), % at 10 µM; DNMT1 molecular beacon, Hinp1I cleavage, fluorescence; P26358; AID 588458; in the data active = inhibition above about 50%
STEP inh: inhibitors of human striatal-enriched phosphatase STEP | P54829 | recombinant STEP, OMFP fluorogenic substrate, fluorescence | inhibition, % at 20 µM | actives 0.25% (n = 360,000);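 active = inhibition at 20 µM, scaled per plate between control wells, above about 37%, limit read from the data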
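Material: STEP (striatal-enriched tyrosine phosphatase) enzyme, cell-free | Medium: 50 mM Bis-Tris pH 6.0 with 2.5 mM DTT and 0.005% Tween 20 | Read-out: Percent inhibition scaled to no-enzyme and uninhibited-enzyme controls, plate-pattern corrected | Signal: Fluorescence read at 480 nm ex / 540 nm em | Times: 20 min reaction, room temperature, in the dark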
Beacon interf DR: shows spectral interference in the DNMT1 beacon assay; shares compounds with DNMT1 block; molecular beacon fluorescence, spectral interference counter-screen; IC50, µM; 200 tested, under 10 active; call rule not given here
DNMT1 inh conf: DNMT1 inhibition confirmation, single concentration; inhibition, % at 10 µM; shares compounds with DNMT1 block; actives 8% (n = 2,300); DNMT1 molecular beacon HinP1I cleavage, fluorescence;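 active = average inhibition of at least 30% in the single-concentration confirmation test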
DNMT1 interf: shows spectral interference in the DNMT1 beacon assay; shares compounds with DNMT1 block; DNMT1 molecular beacon spectral interference counterscreen, fluorescence 485/520; activation (fluorescence interference), % at 10 µM; actives 1% (n = 2,300);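 active = activation of at least 30% at 10 µM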;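 note: DNMT1 catalytic domain with a HinP1I cleavage step and a FAM/dabcyl DNA beacon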
A number is an active result; 0 = inactive; - = not tested or not shown. The list is not random: actives were taken first. Their share in the collection is about 1.9%.

SMILES	LMPTP block	Scp-1 inhibitor	CSN inh	SUMO1-SIM PPI	DNMT1 block	STEP inh	DNMT1 inh conf	DNMT1 interf	others
CCCCCCSc1ccc(-c2nc3ccc(Cl)cn3c2NCCCC)cc1OC	0	0	0	0	79	0	0	0
O=C(NCc1ccco1)c1ccc([N+](=O)[O-])o1	0	58.7	0	0	67.3	0	0	0
C=CCN(C(=O)c1csnn1)C(C(=O)NCc1ccc(F)cc1)c1ccccc1F (stereo not drawn)	0	0	0	0	54	0	0	0
O=C(C[C@H]1C[C@H](C(=O)N2CCCCC2)[C@@]2(CCc3ccccc3)c3[nH]c4ccc(Cl)cc4c3CCN2C1=O)NCCC1=CCCCC1	0	0	0	0	61	0	0	0
CCOC(=O)c1ccc(-c2c(C(=O)OCC)oc3cc(O)c(CC)cc3c2=O)o1	0	0	0	0	0	0	-	-
C=CCN1C(=O)/C(=C/c2ccc(OCC(=O)O)cc2)S/C1=N/c1nccs1	0	0	0	0	0	0	-	-
Cc1ccc(C)c(S(=O)(=O)NCCOc2nc(NC(C)C)nc(NC(C)C)n2)c1	0	0	0	0	0	0	-	-
COC(=O)NC1CCC(CC2CCC(NC(=O)OC)CC2)CC1 (stereo not drawn)	0	0	0	0	0	0	-	-
CCc1ccc(/C=N/N2CCN(c3ccccn3)CC2)cc1	0	0	0	0	74.9	0	0	0
CN(C)c1ccc(NC(=S)NC(=O)/C=C/c2ccc(Cl)cc2)cc1	0	0	0	0	0	0	-	-
CC(=O)Nc1ccc(CNc2nc3cc(-c4cccc(C(F)(F)F)c4)sc3c(=O)n2C)cc1	0	-	0	0	61	0	0	0
O=C(COC(=O)c1ccccc1NC(=O)c1ccco1)Nc1ncc(Cl)cc1Cl	0	0	0	0	0	0	-	-
O=C(Nc1ccc(N2CCCC2)cc1)c1ccc([N+](=O)[O-])cc1Cl	0	0	0	0	74	0	0	0
Cc1ccc(-c2nn(-c3ccccc3)cc2C=C2SC(=S)N(CCS(=O)(=O)O)C2=O)cc1	82	-	47	72	76	0	107	0	Beacon interf DR=0
COCc1nnc(NC(=O)c2cc(OC)c(OC)cc2[N+](=O)[O-])s1	0	0	0	0	0	0	-	-
Cc1ccc(Nc2nnc(SCc3nc4ccccc4c(=O)[nH]3)s2)cc1	0	0	0	0	66.0	0	0	0
CSc1ccc(NC(=O)c2cccnc2)cc1C#N	0	0	0	0	0	0	-	-
Cc1cccc(NC(=O)c2nc[nH]c2C(=O)NCCN(CCNC(=O)c2[nH]cnc2C(=O)Nc2cccc(C)c2)CCNC(=O)c2[nH]cnc2C(=O)Nc2cccc(C)c2)c1	0	0	0	0	0	0	-	-
CCOC(=O)/C=c1\s/c(=C\c2ccc(C(=O)OC)cc2)c(=O)n1CC(=O)Nc1ccccc1	0	0	0	0	0	0	-	-
Cc1cccc(C)c1OCc1cn(CC(=O)c2ccc(O)cc2)nn1	0	0	0	0	58	0	0	0
O=C(Nc1ccc(Oc2ccccc2)cc1)c1csc(COCCO)n1	0	-	0	0	64	0	0	0
COc1cc(OC)cc(-c2c(-c3cccs3)c3cc(-c4ccc(C(N)=O)cc4)ccc3n2C)c1	0	0	0	0	54	0	0	0
COc1cc(/C=N/NC(=O)c2cc(-c3ccco3)nc3ccccc23)cc(OC)c1O	0	0	0	0	0	0	-	-
CCOc1ccc2nc(SCC(=O)NC(=O)NCc3ccco3)sc2c1	0	0	0	0	0	0	-	-
Clc1ccc(OCc2nn3c(-c4ccccc4)nnc3s2)c(Cl)c1	0	0	0	0	59	0	0	0
SMILES	LMPTP block	Scp-1 inhibitor	CSN inh	SUMO1-SIM PPI	DNMT1 block	STEP inh	DNMT1 inh conf	DNMT1 interf	others
Cc1cc2nc(-c3ccc(SCC(=O)Nc4ccc(S(=O)(=O)N5CCCC5)cc4)nc3)[nH]c2cc1C	0	0	0	0	66.0	0	0	0
O=c1[nH]c(=O)c2nc(-c3ccc(Cl)cc3)cnc2[nH]1	0	0	0	0	0	0	-	-
O=C(NCc1ccc2c(c1)OCO2)C1CCN(C(=O)Nc2ccc(Cl)cc2)CC1	0	0	0	0	74.6	0	0	0
Cc1ccc(C(CCN(Cc2ccccc2)C(=O)c2ccco2)c2ccco2)cc1 (stereo not drawn)	0	0	0	0	56	0	0	0
O=C(O)CCCCC1SCC2NC(=O)NC21 (stereo not drawn)	0	0	0	0	81.5	0	0	0
CC(=O)N(CCC(c1ccccc1)c1ccco1)Cc1cccs1 (stereo not drawn)	0	0	0	0	0	0	-	-
CC(C)COc1ccc(-c2nn(-c3ccccc3)cc2/C=C2/SC(=S)N(CC(=O)O)C2=O)cc1	0	0	0	0	65	0	67	0	Beacon interf DR=0
NCCCC[C@@H]1NC(=O)c2cc([N+](=O)[O-])cc(F)c2NCCCC[C@@H](C(N)=O)NC(=O)CNC1=O	0	0	0	0	104	0	0	0
CCN(CC)CCC(=O)Nc1cccc2c1C(=O)c1ccccc1C2=O	0	0	0	0	73.1	0	52.8	0	Beacon interf DR=0
CCc1ccnc(NS(=O)(=O)c2ccc3c(c2)CCO3)c1	0	0	0	0	0	0	-	-
CC(c1ccccc1)N1CC(C(=O)Nc2ccc(F)cc2)CC1=O (stereo not drawn)	0	0	0	0	0	0	-	-
CC1(C(=O)NCc2ccc(Cl)cc2)CCN1C(=O)Cc1cccs1 (stereo not drawn)	0	-	0	0	0	0	-	-
Nc1cc(=O)[nH]c(SCC(=O)Nc2ccc(N3CCOCC3)cc2)n1	0	0	0	0	0	0	-	-
CCCCCCNC(=O)O[C@H]1C[C@@H]2C(=O)N(c3ccccc3)C(=O)[C@@H]2[C@@H]2CN(S(=O)(=O)c3ccc(C)cc3)C[C@]12O	0	-	0	0	76	0	0	0
O=C(O)c1cc2ccccc2cn1	0	0	0	0	0	0	-	-
C=CCn1c(SCc2ccc3c(c2)OCO3)nc2scc(-c3ccco3)c2c1=O	0	0	57	0	103	0	0	0
COc1cccc(N=Nc2ccc(O)c3ncccc23)c1	0	0	0	0	0	0	-	-
N#C/C(=C\c1coc2ccccc2c1=O)C(N)=S	0	0	0	0	0	0	-	-
COc1ccc(-c2csc(NC(=O)CCNC(=O)c3ccco3)n2)cc1OC	0	0	0	0	0	0	-	-
